Rtt109 HAT inh: C. albicans Rtt109 histone acetyltransferase inhibition; Q5AAJ8; inhibition, % at 34.9 µM; purified Rtt109/Vps75, ThioGlo CoA-SH fluorescence, 4 h; 0.16% of 330,000 active;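 active means inhibition of at least 50% in every replicate; inconclusive means best replicate reaches 50% inhibition but some replicates fall short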
Target sequence (Q5AAJ8 whole entry, looked up): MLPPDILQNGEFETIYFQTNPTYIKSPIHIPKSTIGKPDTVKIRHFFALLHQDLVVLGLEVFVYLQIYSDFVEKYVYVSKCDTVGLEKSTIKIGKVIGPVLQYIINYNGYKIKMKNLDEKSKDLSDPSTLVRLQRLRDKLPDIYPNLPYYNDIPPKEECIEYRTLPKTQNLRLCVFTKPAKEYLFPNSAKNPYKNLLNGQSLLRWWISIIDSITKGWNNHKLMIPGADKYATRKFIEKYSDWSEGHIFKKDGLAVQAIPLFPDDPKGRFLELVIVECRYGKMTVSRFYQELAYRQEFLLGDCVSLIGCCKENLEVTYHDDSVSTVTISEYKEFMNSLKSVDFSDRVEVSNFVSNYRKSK
PglD DTNB: blocks C. jejuni PglD acetyltransferase activity; purified PglD enzyme, DTNB colorimetric CoA detection; inhibition, % at 12.5 µM; 0.098% of 360,000 active; AID 602405; in the data active means inhibition above about 16%, passing the limit was not always enough; inconclusive means no clear call, values can overlap the other calls
SR-BI DiI inh: mouse SR-BI HDL lipid transfer inhibition. inhibition, % at 12.5 µM. 0.96% of 320,000 active. ldlA[mSR-BI] CHO cells, DiI-HDL uptake fluorescence, 3 h;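 active means mean replicate inhibition of at least 70% and a set share of replicates each scoring 70 or more; inconclusive means meets just one of the two criteria; inactive means fails both criteria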;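 further: 0% = median of neutral control wells and 100% = median of positive control wells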
Glyco luc inh: blocks N-linked glycosylation in D54 reporter cells; D54 ERlucT glycosylation luciferase reporter, 24 h; percent of 100 nM tunicamycin response; reporter increase, % at 12.5 µM; 0.23% of 360,000 active; AID 588692;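 active means mean luciferase reporter signal, scaled so untreated is 0 and the glycosylation-blocking control 100, at or above a set limit in every replicate; inconclusive means mean reaches the limit but not every replicate does; inactive means mean below the limit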;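 further: luciferase carries N-glycosylation sites so blocking glycosylation raises the light; 0% = median of neutral control wells and 100% = median of 100 nM tunicamycin wells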
SR-BI uptake up: SR-BI HDL lipid transfer activation | AID 504775 | CHO ldlA[mSR-BI] cells, DiI-HDL uptake fluorescence, 3 h; 100 = double the neutral-control signal | 0.096% of 320,000 active | activation, % at 12.5 µM;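 active means mean replicate activation of at least 60% and every replicate at or above 60%; inconclusive means mean or all-replicate condition met, but not both; inactive means mean below 60% and not all replicates reaching 60%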;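 further: 0% = median plate neutral-control signal and 100% = twice that signal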
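Test system: SR-BI-overexpressing, LDLR-lacking CHO cells; Medium: Ham's F12 with 0.5% BSA, HEPES 25 mM, pH 7.4; Schedule: 3 h, 37 °C; Technique: bottom-read fluorescence, 550/595 nm.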
HIV Env fusion: blocks HIV Env-driven cell-cell fusion | 1.1% of 360,000 active | inhibition, % at 12.3 µM | HeLa-JRFL Env/CEM21 cell fusion, luciferase;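 active means mean replicate inhibition score of at least 50 and every replicate individually at or above 50; inconclusive means only one of the two criteria met; inactive means mean below 50 and not all replicates reaching 50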;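 further: 0% = plate neutral controls and 100% = maraviroc near 300 nM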
* hit, by the source's call; ? = inconclusive; / = no result shown; [ ] = remark or other dose. Sampled rows, rich in hits. Any-hit rate of the full collection: about 1.9%.

SMILES | Rtt109 HAT inh | PglD DTNB | SR-BI DiI inh | Glyco luc inh | SR-BI uptake up | HIV Env fusion
COc1ccc(OC)c(NC(=O)Cc2csc(NC(=O)Nc3ccccc3OC)n2)c1 | ? | 5.5 | 76.3* | -2.3 | -76.3 | 0.8
Oc1ccc(Cl)cc1/C=C/c1ccc2cccc(O)c2n1 | 11.0 | / | 74.0* | 3.6 | -74.0 | -20.0
Cc1nc(N2CCC(C)CC2)c2oc3ccccc3c2n1 | 21.0 | / | 2.9 | 4.2 | -2.9 | /
CCc1ccc(C(C(=O)NC2CCCC2)N(C(=O)/C=C/C(=O)Nc2cc(C)on2)c2ccccc2C)cc1 (stereo not given) | 9.0 | / | -7.4 | 3.5 | 7.4 | 77.1*
C[C@@H]1CN([C@@H](C)CO)C(=O)c2cc(NC(=O)CCCN(C)C)ccc2O[C@@H](C)CCCCO[C@@H]1CN(C)S(=O)(=O)c1ccc(F)cc1 | / | -3.2 | / | / | / | 19.5[16.7 µM]
O=C1C(Cl)=C(N2CCCCCC2)C(=O)N1c1ccccc1 | 0.6 | -3.5 | 17.9 | -1.2 | -17.9 | 104.9*
Cc1noc(C)c1S(=O)(=O)N(C)C[C@@H]1Oc2ccc(NC(=O)Nc3ccccc3)cc2CC(=O)N([C@H](C)CO)C[C@H]1C | / | / | / | / | / | -8.1[16.7 µM]
CCN(CC)c1ccc(/C=N/NC(=O)Cc2nnc(NC(=O)Nc3ccccc3)s2)cc1 | -2.9 | / | 91.0* | -6.0 | -91.0 | 1.9
COc1ccc(-c2c/c(=N\c3nc(-c4ccccc4)c(C)s3)c3ccccc3o2)cc1O | -15.7 | -2.2 | 80.2* | 10.6 | -80.2 | /
CN1CCN(C(=O)C[C@@H]2CC[C@@H]3[C@H](COC[C@H](O)CN3S(=O)(=O)c3cccc(Cl)c3)O2)CC1 | / | 0.5 | / | / | / | /
C#CCSc1nnc(-c2sc(-c3ccccc3)nc2C)n1C | -0.2 | 4.3 | 74.4* | 1.8 | -74.4 | -22.9
CC[C@H](C)C(=O)O[C@H]1CCC=C2C=C[C@H](C)[C@H](CC[C@@H]3C[C@@H](O)CC(=O)O3)[C@H]21 | 8.3 | -7.5 | -0.1 | 54.0* | 0.1 | ?
C[C@@H]1CN([C@H](C)CO)C(=O)c2cc(-c3ccccc3)cnc2O[C@@H]1CN(C)Cc1cccnc1 | / | -2.7 | / | / | / | -9.8[16.7 µM]
CN1/C(=C\C=O)C(C)(C)c2ccccc21 | 7.5 | / | 2.4 | -1.6 | -2.4 | 7.3
CO[C@@H]1CN(C)C(=O)c2cc(NC(C)=O)ccc2OC[C@H](C)N(Cc2cncnc2)C[C@@H]1C | / | 1.7 | / | / | / | 18.2[16.7 µM]
C[C@H](CO)N1C[C@H](C)[C@@H](CN(C)C)Oc2ccc(NC(=O)Cn3cnnn3)cc2C1=O | / | -4.6 | / | / | / | /
COc1ccc(CNC(=O)N(C)C[C@@H]2OCc3ccccc3-c3c(n(C)c4ccccc34)C(=O)N([C@@H](C)CO)C[C@@H]2C)cc1 | / | / | / | / | / | 100.2*
O=C(C[C@H]1CC[C@H](NC(=O)c2ccc3c(c2)OCO3)[C@@H](CO)O1)NCc1ccc(Cl)cc1 | / | -0.6 | / | / | / | -14.5[16.7 µM]
O=C(Nc1nc2cc3c(cc2s1)OCCO3)c1ccco1 | 7.6 | 7.4 | 15.2 | -22.9 | -15.2 | 58.2*
CCNC(=O)C[C@@H]1CC[C@@H]2[C@@H](COc3ccc(NC(=O)Cc4cccs4)cc3C(=O)N2C)O1 | / | 0.6 | / | / | / | 74.8*[16.7 µM]
CC1CCN(S(=O)(=O)c2cc(C(=O)N3CCN(c4ccccc4)CC3)ccc2Br)CC1 | / | 3.3 | / | -2.9 | / | 72.1*
Cc1ccc2nc(NC(=O)C3CCN(S(=O)(=O)c4cc([N+](=O)[O-])ccc4Cl)CC3)sc2c1 | -1.3 | / | 57.5 | -0.9 | -57.4 | /
C[C@H](CO)N1C[C@H](C)[C@@H](CN(C)C(=O)CC2CC2)Oc2cc(-c3cccnc3)ccc2S1(=O)=O | / | 2.0 | / | / | / | -15.2[16.7 µM]
CCC(=O)N(C)C[C@H]1Oc2cc(/C=C/c3ccccc3)ccc2S(=O)(=O)N([C@@H](C)CO)C[C@H]1C | / | 0.9 | / | / | / | 59.0*[16.7 µM]
O=C(CSc1nc2ccccc2c(=O)[nH]1)Nc1cccc([N+](=O)[O-])c1 | 2.0 | -0.9 | -28.0 | -0.3 | 28.0 | 63.1*
CC(/C=N/n1c(COc2ccccc2)n[nH]c1=S)=C\c1ccccc1 | -6.5 | 1.2 | -16.1 | 0.5 | 16.1 | -0.5

Screening results deposited in PubChem by Broad Institute.
